Experiment [1] deals with T1, Serotonin 3 (5-HT3) receptor (Rattus norvegicus) (UniProt P35563+Q9JJ16). Description: 5-hydroxytryptamine 3 receptor antagonistic activity measured by inhibition of 5-HT-induced bradycardia (iv administration 10 ug/kg dose in urethane-anesthetized rats). Type of experiment: functional, organism-based. A digest of the protocol:
(§1)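 Urethane-anesthetized rats. First 5HT challenge 30 μg/kg iv gives a transient bradycardia. Once heart rate is back at steady state (≤5 min), test compound or saline goes in via the femoral vein. 5HT 30 μg/kg iv is repeated 15 min later. % inhibition is the difference between first and second bradycardia at peak, each animal its own control. Means ± SEM, groups of 3–16 rats.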

Experiment [2] addresses T1, Serotonin 3 (5-HT3) receptor (Rattus norvegicus). The experiment can be described thus: 5-hydroxytryptamine 3 receptor antagonistic activity was measured by the inhibition of 5H+ T-induced bradycardia after iv administration of 3 ug/kg dose in urethane-anesthetized rats. In kind it is functional, organism-based. In a few lines:
(§2)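 Urethane-anesthetized rats; antagonist or saline given iv via femoral vein after heart rate settled (≤5 min) from an initial 5HT challenge (30 µg/kg iv). 5HT was given again 15 min later. Peak bradycardia measured, each rat its own control; % inhibition = difference between first and second responses. Groups of 3–16 rats, means ± SEM.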

The target is the same in experiment [3]. The experiment can be described thus: Compound was tested for the inhibition of 5-HT-induced bradycardia after intravenous administration of 0.3 ug/kg dose in urethane-anesthetized rats. Type of experiment: functional, organism-based. In a few lines: as §2
For experiment [4] the target is unchanged. The experiment can be described thus: Compound was tested for the inhibition of 5-HT-induced bradycardia after intravenous administration of 1 ug/kg dose in urethane-anesthetized rats. In kind it is functional, organism-based. A digest of the protocol: as §2
Experiment [5] has the same target. The experiment can be described thus: Compound was tested for the inhibition of 5-HT-induced bradycardia after peroral administration of 100 ug/kg dose in urethane-anesthetized rats. In kind it is functional, organism-based. In a few lines:
(§3)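 Fasted rats gavaged (5 mL/kg) with antagonist or vehicle (distilled water). Urethane anesthesia and surgical preparation followed, 15–20 min before 5HT challenge. 5HT 30 µg/kg iv given 1 h after dosing, with vehicle-treated rats as controls. Peak % inhibition of bradycardia in groups of 3–11, means ± SEM.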

Experiment [6] has the same target. The experiment can be described thus: Compound was tested for the inhibition of 5-HT-induced bradycardia after peroral administration of 1000 ug/kg dose in urethane-anesthetized rats. In kind it is functional, organism-based. A digest of the protocol:
as §3

Experiment [7] shares this target. The experiment can be described thus: Compound was tested for the inhibition of 5-HT-induced bradycardia after peroral administration of 30 ug/kg dose in urethane-anesthetized rats. In kind it is functional, organism-based. A digest of the protocol:
as §3

Experiment [8] has the same target. The experiment can be described thus: Compound was tested for the inhibition of 5-HT-induced bradycardia after peroral administration of 300 ug/kg dose in urethane-anesthetized rats. In kind it is functional, organism-based. In a few lines: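 Fasted rats dosed by gavage (5 mL/kg) with compound or distilled-water vehicle. Urethane anesthesia and surgical preparation 15–20 min before challenge. 5HT 0.03 mg/kg iv given 1 h after dosing. Peak bradycardia is compared with vehicle-treated controls. Means ± SEM, groups of 3–11 rats.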

For experiment [9] the target is unchanged. Description: Inhibition of 5-HT-induced bradycardia by 5-hydroxytryptamine 3+. Type of experiment: functional.
Experiment [10] has the same target. Description: Compound was tested for the inhibition of 5-HT-induced bradycardia after peroral administration of 0.1 mg/kg at 0.5 hours in urethane-anesthetized rats. Conditions: at 0.1 mg/kg. Details: dose 0.1 mg/kg. Type of experiment: functional, organism-based. In a few lines:
(§4)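 Duration study: antagonist or vehicle gavaged to conscious fasted rats (5 mL/kg). Rats were urethane-anesthetized and surgically prepared, then challenged with 5HT 0.03 mg/kg iv at the stated time after dosing. Vehicle-treated rats served as controls. Peak inhibition of bradycardia recorded in groups of 3–11, means ± SEM.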

For experiment [11] the target is unchanged. The experiment can be described thus: Compound was tested for the inhibition of 5-HT-induced bradycardia after peroral administration of 0.1 mg/kg at 1 hour in urethane-anesthetized rats. Type of experiment: functional, organism-based. More on the design: dose 0.1 mg/kg. To be noted: at 0.1 mg/kg. In a few lines:
as §4

Experiment [12] has the same target. The experiment can be described thus: Compound was tested for the inhibition of 5-HT-induced bradycardia after peroral administration of 0.1 mg/kg at 16 hours in urethane-anesthetized rats. To be noted: at 0.1 mg/kg. Type of experiment: functional, organism-based. Details: dose 0.1 mg/kg. In a few lines:
as §4

For experiment [13] the target is unchanged. Description: Compound was tested for the inhibition of 5-HT-induced bradycardia after peroral administration of 0.1 mg/kg at 3 hours in urethane-anesthetized rats. Type of experiment: functional, organism-based. Details: dose 0.1 mg/kg. To be noted: at 0.1 mg/kg. In a few lines: as §4
The target is the same in experiment [14]. Description: Compound was tested for the inhibition of 5-HT-induced bradycardia after peroral administration of 0.1 mg/kg at 6 hours in urethane-anesthetized rats. Type of experiment: functional, organism-based. More on the design: dose 0.1 mg/kg. To be noted: at 0.1 mg/kg. In a few lines:
as §4

The subject of experiment [15] is Serotonin 3 receptor (Cavia porcellus). The experiment can be described thus: In vitro binding affinity was measured for 5-hydroxytryptamine 3 receptor in the guinea pig ileum.
Experiment [16] has as its target T1, Serotonin 3 (5-HT3) receptor (Rattus norvegicus). Description: Compound was tested for the inhibition of 5-HT-induced bradycardia after peroral administration in urethane-anesthetized rats.
Experiment [17] shares this target. The experiment can be described thus: 5-hydroxytryptamine 3 receptor antagonistic activity as inhibition of 5-HT-induced bradycardia after iv administration of 100 ug/kg dose in urethane-anesthetized rats. Type of experiment: functional, organism-based. A digest of the protocol:
as §1

Experiment [18] shares this target. Description: 5-hydroxytryptamine 3 receptor antagonistic activity was measured by the inhibition of 5H+ T-induced bradycardia after iv administration of 1000 ug/kg dose in urethane-anesthetized rats. In kind it is functional, organism-based. A digest of the protocol: as §1
For experiment [19] the target is unchanged. The experiment can be described thus: Compound was tested for the inhibition of 5-HT-induced bradycardia after intravenous administration of 30 ug/kg dose in urethane-anesthetized rats. Type of experiment: functional, organism-based. A digest of the protocol: as §1
Experiment [20] shares this target. Description: 5-hydroxytryptamine 3 receptor antagonistic activity was measured by the inhibition of 5-HT-induced bradycardia after iv administration of 1000 ug/kg dose in urethane-anesthetized rats. Type of experiment: functional, organism-based. In a few lines:
as §1

The target is the same in experiment [21]. The experiment can be described thus: 5-HT3 receptor antagonistic activity was measured by the inhibition of 5-HT-induced bradycardia after iv administration of 1000 ug/kg dose in urethane-anesthetized rats. In kind it is functional, organism-based. A digest of the protocol:
as §1

For orientation: inhibition means the relative decrease from the control value, in per cent. What is called ED50 is the midpoint of the dose-response relation. Low values mean an effect at a small dose, high ones a need for a large dose.

For `CC1Cc2cc(Cl)cc(C(=O)NC3CC4CCC(C3)N4C)c2O1` (stereo not drawn), the inhibition came to 80% in experiment [1]; 79.8% in experiment [2]; 11% in experiment [3]; 58.1% in experiment [4]; 74.6% in experiment [5]; 94.6% in [6]. The inhibition in experiment [7] worked out at 21.9%; in experiment [8], 89.7%; in experiment [10], 87%; in [11], 74.6%; in experiment [12], 0%; in experiment [13] it was 75.2%. In addition, the inhibition in experiment [14] came out at 71.4%. Besides, the ED50 in experiment [9] amounted to 0.001 mg/kg; in experiment [16], 0.063 mg/kg. The compound also came in with a -Log KB in experiment [15] of 8.27.
Turning to `CN1C2CCC1CC(OC(=O)c1cccc3c1OCC3)C2` (stereo not drawn), the inhibition in experiment [1] turned out to be 27%; in experiment [17], 51.2%.
Regarding `CN1[C@@H]2CC[C@H]1C[C@H](OC(=O)c1ccccc1)C2`, in experiment [18], the inhibition was determined as 88.1%.
Turning to `CN1C2CCC1CC(NC(=O)c1ccc3c(c1)CC(C)(C)O3)C2` (stereo not drawn), the inhibition in experiment [1] came out at 16.7%.
For the compound `CN1[C@@H]2CC[C@H]1C[C@@H](OC(=O)c1cc(Cl)cc(Cl)c1)C2`, the inhibition in experiment [1] is 9.7%; in experiment [17], 71.4%.
`CN1C2CCC1CC(NC(=O)c1cccc3c1CC(C)(C)O3)C2` (stereo not drawn): the inhibition in experiment [1] was 2.1%.
The same measure, in the same setting: in the case of `Cc1coc2c(C(=O)OC3CC4CCC(C3)N4C)cccc12` (stereo not drawn) it was 7.7%.
As to `CN1C2CCC1CC(OC(=O)c1cccc3c1Cc1ccccc1-3)C2` (stereo not drawn), the inhibition in experiment [18] came out at 51%.
Turning to `CC1Cc2cc(F)cc(C(=O)OC3CC4CCC(C3)N4C)c2O1` (stereo not drawn), in experiment [1], the inhibition worked out at 32.2%.
Turning to `CN1C2CCC1CC(NC(=O)c1cccc3c1OC(C)(C)C3)C2` (stereo not drawn), the inhibition in [1] was determined as 47.5%; in experiment [2] it was 13.7%.
Consider `Cc1cc2cccc(C(=O)OC3CC4CCC(C3)N4C)c2o1` (stereo not drawn), for which, in experiment [1], the inhibition amounted to 7.3%.
The same measure, in the same setting: the figure for `CN1C2CCC1CC(NC(=O)c1ccc3c(c1)OC(C)(C)C3)C2` (stereo not drawn) is 0%.
In [18], `CN1C2CCC1CC(OC(=O)c1ccc3c(c1)oc1ccccc13)C2` (stereo not drawn) gave an inhibition of 1.5%.
Consider `CC1Oc2c(C(=O)OC3CC4CCC(C3)N4C)cccc2C1C` (stereo in doubt; 27), for which the figures for the inhibition in experiment [1], in experiment [2] and in experiment [19] were 32.7%, 35.6% and 47.3%, respectively.
In turn, `CC1Cc2cccc(C(=O)OC3CC4CCC(C3)N4C)c2O1` (stereo not drawn) showed an inhibition in experiment [1] of 30.6%.
Take `CN1C2CCC1CC(OC(=O)c1ccc(OC(F)(F)F)cc1)C2` (stereo not drawn): in [20], the inhibition was determined as 4.7%.
For `CN1CCC(OC(=O)c2ccccc2)CC1`, the inhibition in experiment [21] was found to be 0%.
`CN1C2CCC1CC(OC(=O)c1ccccc1-c1ccccc1)C2` (stereo not drawn): the inhibition in experiment [20] stood at 47.3%.

The values are drawn from ChEMBL document CHEMBL1125286, “Zatosetron, a potent, selective, and long-acting 5HT3 receptor antagonist: synthesis and structure-activity relationships” (J Med Chem, 1992).
